Assay outcomes (PubChem BioAssay)
697 NFkB inh – lowers PMA/ionomycin-induced NF-kB signal in 697 B cells; 697 B-cell NF-kB luciferase reporter, 16 h; inhibition, % at 4 µM; 330,000 tested, 0.33% active; in the data active = inhibition above about 35%
Mdm2-MdmX inh – inhibitors of human Mdm2/MdmX interaction; O15151+Q00987; SaOS-2 split-luciferase Mdm2/MdmX complementation, luminescence; inhibition, % at 8 µM; 330,000 tested, 3% active; AID 485346;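 active = inhibition of at least 50% at 8 µM in the primary screen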
Target sequence (O15151 whole entry, looked up): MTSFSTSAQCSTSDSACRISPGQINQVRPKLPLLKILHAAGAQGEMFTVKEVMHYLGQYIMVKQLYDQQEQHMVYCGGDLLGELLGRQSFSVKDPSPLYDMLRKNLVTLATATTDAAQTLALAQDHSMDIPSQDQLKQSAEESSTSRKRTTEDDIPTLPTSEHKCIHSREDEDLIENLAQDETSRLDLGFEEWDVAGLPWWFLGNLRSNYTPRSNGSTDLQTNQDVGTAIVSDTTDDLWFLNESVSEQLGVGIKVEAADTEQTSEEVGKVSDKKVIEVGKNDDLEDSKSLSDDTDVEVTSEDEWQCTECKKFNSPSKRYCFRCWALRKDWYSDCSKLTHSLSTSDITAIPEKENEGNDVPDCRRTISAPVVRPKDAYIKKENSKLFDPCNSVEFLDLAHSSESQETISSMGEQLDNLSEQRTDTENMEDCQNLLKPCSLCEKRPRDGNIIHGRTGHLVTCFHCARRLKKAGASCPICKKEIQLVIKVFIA
Target sequence (Q00987 whole entry, looked up): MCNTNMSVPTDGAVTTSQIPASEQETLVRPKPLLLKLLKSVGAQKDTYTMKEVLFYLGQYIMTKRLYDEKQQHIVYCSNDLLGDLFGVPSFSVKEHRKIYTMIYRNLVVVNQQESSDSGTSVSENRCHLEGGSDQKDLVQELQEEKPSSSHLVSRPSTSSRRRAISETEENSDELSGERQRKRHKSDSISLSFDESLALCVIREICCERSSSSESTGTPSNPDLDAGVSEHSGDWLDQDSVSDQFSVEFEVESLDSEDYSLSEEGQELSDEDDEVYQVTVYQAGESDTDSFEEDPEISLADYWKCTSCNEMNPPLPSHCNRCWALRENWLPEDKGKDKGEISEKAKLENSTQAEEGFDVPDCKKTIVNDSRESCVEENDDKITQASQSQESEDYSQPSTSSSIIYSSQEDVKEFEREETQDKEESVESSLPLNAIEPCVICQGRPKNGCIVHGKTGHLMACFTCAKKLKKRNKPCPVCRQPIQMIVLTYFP
aSyn 5UTR inh – 5' untranslated region of α-synuclein, MLPCN primary screen; alpha-synuclein 5'UTR reporter, inhibitor activity; inhibition, % (tested at 7.5 µM); 300,000 tested, 0.82% active; in the data active = inhibition above about 60%; inconclusive = no clear call, values can overlap the other calls;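 also: H4 neuroglioblastoma cells stably carrying SNCA 5'UTR luciferase fusion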
Jurkat NFkB inh – lowers PMA/ionomycin-induced NF-kB signal in Jurkat cells; PMA/ionomycin-induced NF-kB luciferase reporter, luminescence; 330,000 tested, 0.53% active; AID 435003; inhibition, % at 4 µM; in the data active = inhibition above about 50%
IMP-1 inh – blocks Pseudomonas aeruginosa IMP-1 metallo-beta-lactamase. purified IMP-1, nitrocefin hydrolysis, epi-absorbance fluorescence. inhibition, % at 5.6 µM. 290,000 tested, 0.45% active. AID 1556;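 active = inhibition above the mean plus 3 SD of all compounds in the same screening run, cut at about 4.5% in these data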
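System: purified IMP-1; amount: IMP-1 0.2 nM before substrate addition; compound: single dose, 5.6 µM; times: 25 °C, 15 min preincubation, 25 min reaction; signal: Epi-absorbance via hydrolysed-nitrocefin quenching of white-plate fluorescence, 480/530 nm, EDTA stop; benchmarks: DMSO with and without IMP-1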
VIM-2 inh – blocks Pseudomonas aeruginosa VIM-2 metallo-beta-lactamase; purified VIM-2, nitrocefin hydrolysis, epi-absorbance fluorescence; inhibition, % at 5.6 µM; 290,000 tested, 0.89% active; AID 1527;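 active = inhibition above the mean of all tested compounds plus 3 SD, cutoff set per screening run, cut at about 7.5% in these data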;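 also: red hydrolysis product quenches plate fluorescence so inhibitors raise well fluorescence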
Of the large screens only hits and unclear results are named; the others gave an inactive call; ! = not confirmed by another sample. Compounds with a hit are over-represented: about 4.7% of the library has one in this group of screens.

CC(C)C(=O)Nc1cccc(-c2nc3ccccc3o2)c1	none
CC(C)c1ccc(OCC(=O)Nc2c3c(nn2C(C)(C)C)CS(=O)(=O)C3)cc1	none (no result: IMP-1 inh, VIM-2 inh)
COc1ccc(C(=O)C(CCC(CNC(C)(C)C)C(=O)c2ccc(OC)cc2)CNC(C)(C)C)cc1 (stereo unspecified)	aSyn 5UTR inh 65.5 (no result: 697 NFkB inh, Mdm2-MdmX inh, Jurkat NFkB inh)
Cc1ccc(NC(=O)CCN2CC(C)OC(C)C2)cc1 (stereo unspecified)	none
CC(C)(C)OC(=O)NCc1ccc(CNC(=O)c2nc[nH]c2C(=O)N2CCc3ccccc3C2)cc1	none (no result: aSyn 5UTR inh, IMP-1 inh, VIM-2 inh)
Nc1ccc(C(=O)N/N=C/c2cn(Cc3ccccc3F)c3ccccc23)cc1	aSyn 5UTR inh 72.4
CCOC(=O)c1cnc(-n2nc(C)cc2C)nc1NNc1ncc(-c2ccccc2)cn1	aSyn 5UTR inh 83
Cc1ccnc(Nc2nc(-c3sc(C)nc3C)cs2)c1	none (no result: IMP-1 inh, VIM-2 inh)
Cc1ccc(C(CC(=O)N2CCOCC2)c2ccco2)cc1 (stereo unspecified)	none
O=C(CSc1nc2ccsc2c(=O)n1CC1CCC(C(=O)O)CC1)c1ccc(Cl)cc1 (stereo unspecified)	IMP-1 inh 14
CC(=O)N1c2ccc(S(=O)(=O)N(C)CC(=O)Nc3ccccc3C)cc2CC1C (stereo unspecified)	IMP-1 inh 4.8
CCc1cc(C(=O)N/N=C/c2ccc(OC)cc2)c2ccccc2n1	none
O=C(CCN1C(=O)[C@@H]2Cc3ccccc3CN2C1=O)N[C@@H](Cc1ccccc1)C(=O)O	none
O=C1NNC(c2ccccc2)=N/C1=C\c1ccco1	none
COc1ccc(-c2c(C(=O)O)c(C(=O)O)c3n2CCC3)cc1	VIM-2 inh 11.1
CCCCn1c(N)c(Sc2ccccc2)c(=O)[nH]c1=O	IMP-1 inh 5.0
CCCC(=O)c1cc2c(cc1NC(=O)c1ccccc1F)OCCO2	none
O=C(NCc1ccc(F)cc1)C1CC(=O)N(C2CCCCCCC2)C1 (stereo unspecified)	none
O=c1c2[nH]c3ccc(Br)cc3c2ncn1CCCn1ccnc1	IMP-1 inh 5.9
COc1ccc(Sc2nc(-c3ccccn3)ncc2OC)cc1	VIM-2 inh 7.9
COc1cc2c(cc1OC)-c1c(OC)c(OC)cc3ccnc(c13)C2=O	aSyn 5UTR inh 110, VIM-2 inh 9.0
CSc1nnc(Cn2c(=O)sc3ccccc32)n1-c1ccccc1	none
O=C(O)c1cc([N+](=O)[O-])ccc1NCc1ccccc1Cl	VIM-2 inh 11.3
CC1CCCCC1NC(=O)CN(C)S(=O)(=O)c1cccc2cccnc12 (stereo unspecified)	none
Cc1nc(Sc2ccccc2)c(C#N)c(C)c1[N+](=O)[O-]	VIM-2 inh 8.6
Nc1ccc(Oc2ccccc2-c2ccccc2)cc1	aSyn 5UTR inh 104 (no result: IMP-1 inh, VIM-2 inh)
Cc1ccc2occ(/C=N/NC(=O)c3ccccc3Br)c(=O)c2c1	IMP-1 inh 5.2
CCc1ccc(N2C(=O)c3sc4nnc(-c5ccccc5)c(=O)n4c3C2=O)cc1	none
CCOC(=O)c1cnc(-n2nc(C)cc2C)nc1NCCO	none
Fc1ccc2c(c1)C(c1ccncc1)=NNC(c1cccnc1)=N2	none
CCOC(=O)c1sc(NC(=O)c2cc(-c3cccc(O)c3)on2)c(C(=O)OCC)c1C	none
COc1cccc(C(=O)Nc2nc3ccccc3[nH]2)c1	aSyn 5UTR inh 62.6
CN1CCc2c(n(CC(O)CNCc3ccccc3)c3ccccc23)C1=O (stereo unspecified)	none
Cc1cccc(N2CCN(C(=O)CN3C(=O)NC(C)(C4CC4)C3=O)CC2)c1C (stereo unspecified)	none (no result: aSyn 5UTR inh, IMP-1 inh, VIM-2 inh)
COc1ccccc1CN1CC(C(=O)NC2CCOCC2)CCC1=O (stereo unspecified)	none
COc1cc(N)ccc1NC(=O)c1cc2ccccc2o1	IMP-1 inh 7.5
O=C(NCc1ccc(Cl)cc1)c1n[nH]c([N+](=O)[O-])c1Cl	none
CCNc1nc(NCC)nc(Oc2ccc(OCC)nn2)n1	none
Cc1nc(-c2noc(-c3ccc(Cl)cc3)n2)c(C(F)(F)F)o1	none
O=C1c2ccccc2S(=O)(=O)N1CC(O)COc1ccc(Br)cc1 (stereo unspecified)	IMP-1 inh 5.3
Cc1ccc2nc(CSc3nc(C)ccc3C#N)[nH]c2c1	aSyn 5UTR inh 79
CCCSc1nc2c(cnn2-c2ccccc2)c(=O)[nH]1	none
CCOC(=O)c1cnc(-n2nc(C)cc2C)nc1NNc1cc(-c2ccccc2)nc(C)n1	aSyn 5UTR inh 93
CC(=O)Oc1ccc(/C=N\NC(=O)c2cc3c(ccc4ccccc43)o2)cc1	IMP-1 inh 4.9
CC(C)(C)NC(=O)C[C@H]1C[C@H](C(=O)N2CCCCC2)[C@@]2(C)c3[nH]c4ccc(Cl)cc4c3CCN2C1=O	none (no result: aSyn 5UTR inh, Jurkat NFkB inh, IMP-1 inh, VIM-2 inh)
CCCCCC(C)NC(=S)NC(=O)c1cc(S(=O)(=O)N2CCOCC2)ccc1C (stereo unspecified)	aSyn 5UTR inh 66
CCOC(=O)c1c(N)sc(=S)c2c1CCC2	IMP-1 inh 12
O=C(O)[C@@H]1CSC2c3ccccc3C(=O)N21 (stereo partly specified)	IMP-1 inh 25
Cc1cccc(NC2=NC(C)(C)N=C(N)N2)c1	aSyn 5UTR inh 98
Nc1nc(N)nc(-c2ccccc2O)n1	none
Cc1ccccc1-n1nc2c(c1NC(=O)c1c(-c3ccccc3Cl)noc1C)CSC2	IMP-1 inh 44 (no result: aSyn 5UTR inh)
Cc1ccccc1CN1CCN(CC(=O)NCc2ccccc2)C1=O	none
CC[C@H](C)[C@@H](CN[C@H](CCCCNC)CNC)NCC1CCCC1	VIM-2 inh 12
CN(C)S(=O)(=O)c1ccc(N2CCCC2)c(C(=O)NNC(=O)c2ccccc2)c1	none (no result: aSyn 5UTR inh, IMP-1 inh, VIM-2 inh)
Cc1ccc(NC(=O)CSc2nnc(Cn3cnc4ccccc43)o2)cc1	none
COCCN(C(=O)COC(=O)CSc1ccccc1)c1c(N)n(Cc2ccccc2)c(=O)[nH]c1=O	none (no result: IMP-1 inh, VIM-2 inh)
CC(C)CCn1c(=O)c2sccc2n2c(CCCC(=O)N3CCN(c4ccccn4)CC3)nnc12	VIM-2 inh 8.6
Cc1ccccc1N1CCN(CCCN2C(=O)CC(=C(c3ccccc3)c3ccccc3)C2=O)CC1	none
CC1CCc2cccc3c2N1c1cc(C#N)c(C#N)cc1O3 (stereo unspecified)	aSyn 5UTR inh 71
CCOc1ccccc1N1CCN(C(=O)c2ccccc2SCC(=O)N2CCCC2)CC1	none
COc1ccc(C(=O)/C=C/C(=O)N(CC(=O)NC2CCCCC2)Cc2ccc(F)cc2)c(O)c1	aSyn 5UTR inh 72 (no result: 697 NFkB inh, Mdm2-MdmX inh, Jurkat NFkB inh)
Cc1nc2ccccc2c2oc(C(=O)N3CCC(N4CCCCC4)CC3)cc12	VIM-2 inh 60 (no result: aSyn 5UTR inh)
COc1ccc(/C=C2\CCc3ccccc3C2=O)cc1CN1CCOCC1	aSyn 5UTR inh 62
